Experimental data taken from ChEMBL document CHEMBL1629579, “Correlating echinocandin MIC and kinetic inhibition of fks1 mutant glucan synthases for Candida albicans: implications for interpretive breakpoints” (Antimicrob Agents Chemother, 2009).
In brackets after ≈: the same amount, converted by molar mass. Numbered stars: 1 amine (or outer) side, 2 acyl side, 3 side chain; on linkers, the order of the positions; unused ones are H or OH. Bridge positions count the residues as written; N and C are the ends. Square brackets hold non-standard residues; d marks the D form. Peptide text beside a SMILES is read from it. * marks the point of attachment. pTerphenylCO(4''-OnC5H11) = CCCCCOc1ccc(-c2ccc(-c3ccc(C(=O)*)cc3)cc2)cc1; Orn(4R-OH,5R-OH) = O=C([C@H](C[C@@H](O)[C@@H](O)N[*:3])N[*:1])[*:2]; hTyr(3S-OH,4S-OH) = N[C@H](C(=O)O)[C@H](O)[C@@H](O)c1ccc(O)cc1; Pro(3S-OH,4S-Me) = C[C@H]1CN[C@H](C(=O)O)[C@H]1O; Hyp = O=C(O)[C@@H]1C[C@@H](O)CN1

Experiments:
Candida albicans [1] = assay: Antimicrobial activity against Candida albicans SC5314 by M27-A3 method in presence of 50% human serum; format: functional
How it was run: (§1)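 Broth microdilution per CLSI M27-A3 in RPMI 1640, done in triplicate on three separate days. Each strain was tested with and without 50% human serum. C. krusei ATCC 6258 and C. parapsilosis ATCC 22019 served as QC strains. Arithmetic means are reported, and geometric means were used for comparison.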

Candida albicans [2] = assay: Antimicrobial activity against Candida albicans 36082 by M27-A3 method in presence of 50% human serum; format: functional; how it was run: as §1
Candida albicans [3] = assay: Antimicrobial activity against Candida albicans 90028 by M27-A3 method in presence of 50% human serum; format: functional; how it was run: as §1
Candida albicans [4] = assay: Antimicrobial activity against Candida albicans 1002 by M27-A3 method; format: functional
How it was run: (§2)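 Broth microdilution per CLSI M27-A3 in RPMI 1640, with and without 50% human serum, in triplicate. C. krusei ATCC 6258 and C. parapsilosis ATCC 22019 served as quality-control strains. MIC reported as arithmetic mean of three repetitions on separate days.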

Candida albicans [5] = assay: Antimicrobial activity against Candida albicans 1002 by M27-A3 method in presence of 50% human serum; format: functional; how it was run: as §1
Candida albicans [6] = assay: Antimicrobial activity against Candida albicans 3107 by M27-A3 method; format: functional; how it was run: as §1
Candida albicans [7] = assay: Antimicrobial activity against Candida albicans 3795 by M27-A3 method; format: functional; how it was run: as §2
Candida albicans [8] = assay: Antimicrobial activity against Candida albicans 119 harboring FKS1 T1921C mutant gene and FKS1 hotspot1 F641L mutant gene by M27-A3 method; format: functional; how it was run: as §1
Candida albicans [9] = assay: Antimicrobial activity against Candida albicans 119 harboring FKS1 T1921C mutant gene and FKS1 hotspot1 F641L mutant gene by M27-A3 method in presence of 50% human serum; format: functional; how it was run: as §1
Candida albicans [10] = assay: Antimicrobial activity against Candida albicans 177 harboring FKS1 T1922C mutant gene and FKS1 hotspot1 F641S mutant gene by M27-A3 method in presence of 50% human serum; format: functional; how it was run: as §1
Candida albicans [11] = assay: Antimicrobial activity against Candida albicans 2762 harboring FKS1 T1922C mutant gene and FKS1 hotspot1 F641S mutant gene by M27-A3 method; format: functional; how it was run: as §1
Candida albicans [12] = assay: Antimicrobial activity against Candida albicans 149 harboring FKS1 G1942T mutant gene and FKS1 hotspot1 D648Y mutant gene by M27-A3 method; format: functional; how it was run: as §1
Candida albicans [13] = assay: Antimicrobial activity against Candida albicans 122 harboring FKS1 C1946A mutant gene and FKS1 hotspot1 P649H mutant gene by M27-A3 method; format: functional; how it was run: as §1
Candida albicans [14] = assay: Antimicrobial activity against Candida albicans 194 harboring FKS1 C1934T/G4082R mutant gene and FKS1 hotspot1 S645F mutant gene and FKS1 hotspot2 R1361R/H mutant gene by M27-A3 method; format: functional; how it was run: as §1
Candida albicans [15] = assay: Antimicrobial activity against Candida albicans A15 harboring FKS1 T1933Y mutant gene and FKS1 hotspot1 S645S/P mutant gene by M27-A3 method; format: functional; how it was run: as §1
Candida albicans [16] = assay: Antimicrobial activity against Candida albicans A15 harboring FKS1 T1933Y mutant gene and FKS1 hotspot1 S645S/P mutant gene by M27-A3 method in presence of 50% human serum; format: functional; how it was run: as §1
[17] = Inhibition of Candida albicans SC5314 1,3-beta-D-glucan synthase subunit FKS1p
How it was run: (§3)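 Enzyme is product-entrapped 1,3-β-D-glucan synthase, enriched from membranes of each strain grown at 37°C with shaking in YPD broth to early stationary phase. Filtration polymerization assay uses [3H]UDPG, started by adding enzyme and run 60 min at 25°C. Echinocandins are added as serial dilutions, with 1% DMSO controls for anidulafungin. IC50 is from a variable-slope sigmoidal fit; values are triplicate arithmetic means.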

[18] = Inhibition of Candida albicans 36082 1,3-beta-D-glucan synthase subunit FKS1p; how it was run: as §3
[19] = Inhibition of Candida albicans 90028 1,3-beta-D-glucan synthase subunit FKS1p; how it was run: as §3
[20] = Inhibition of Candida albicans 3107 1,3-beta-D-glucan synthase subunit FKS1p; how it was run: as §3
[21] = Inhibition of Candida albicans 119 1,3-beta-D-glucan synthase subunit FKS1p T1921C mutant
How it was run: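 Product-entrapped glucan synthase from YPD-grown cells (37°C, early stationary phase) in a filtration polymerization assay with [3H]UDPG. Echinocandin serial dilutions were added, with 1% DMSO in controls for anidulafungin. Reactions were started with enzyme, run 60 min at 25°C and stopped on ice. IC50 came from a variable-slope sigmoidal fit, in triplicate.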

[22] = Inhibition of Candida albicans 122 1,3-beta-D-glucan synthase subunit FKS1p C1946A mutant; how it was run: as §3
[23] = Inhibition of Candida albicans 194 1,3-beta-D-glucan synthase subunit FKS1p C1934T/G4082R mutant; how it was run: as §3
[24] = Inhibition of Candida albicans A15 1,3-beta-D-glucan synthase subunit FKS1p T1933Y mutant; how it was run: as §3
Candida albicans SC5314 = assay: Activity at Candida albicans SC5314 1,3-beta-D-glucan synthase subunit FKS1p
How it was run: (§4)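 Glucan synthase from cells grown at 37°C with vigorous shaking to early stationary phase in YPD. Membrane enzyme enriched by product entrapment. Serial echinocandin dilutions; ANF controls held 1% DMSO. Reaction started by adding enzyme, run 60 min at 25°C in a filtration polymerization assay, stopped on ice. IC50 from a variable-slope sigmoidal fit; means of three repetitions on separate days.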

Candida albicans [25] = assay: Activity at Candida albicans 36082 1,3-beta-D-glucan synthase subunit FKS1p; how it was run: as §4
Candida albicans [26] = assay: Activity at Candida albicans 5415 1,3-beta-D-glucan synthase subunit FKS1p T1933C mutant
How it was run: (§5)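 Product-entrapped 1,3-β-D-glucan synthase from cells grown in YPD at 37°C to early stationary phase. Wells held 50 mM HEPES pH 7.5, 10% glycerol, 1.5 mg/ml BSA, 25 mM KF, 1 mM EDTA, 25 μM GTP-γ-S, 1 μg enzyme and [3H]UDPG (0.015–2 mM). Reactions ran 60 min at 25°C. Vmax and Km came from Lineweaver-Burke plots, in triplicate.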

Candida albicans [27] = assay: Activity at Candida albicans 89 1,3-beta-D-glucan synthase subunit FKS1p C1934A mutant; how it was run: as §5
Candida albicans [28] = assay: Activity at Candida albicans 85 1,3-beta-D-glucan synthase subunit FKS1p C1934T mutant; how it was run: as §5
Candida albicans [29] = assay: Activity at Candida albicans 121 1,3-beta-D-glucan synthase subunit FKS1p G4082A mutant; how it was run: as §5
Candida albicans [30] = assay: Activity at Candida albicans 194 1,3-beta-D-glucan synthase subunit FKS1p C1934T/G4082R mutant; how it was run: as §5
Candida albicans [31] = assay: Activity at Candida albicans A15-10 1,3-beta-D-glucan synthase subunit FKS1p T1933C mutant

SMILES: CCCCCOc1ccc(-c2ccc(-c3ccc(C(=O)N[C@H]4C[C@@H](O)[C@@H](O)NC(=O)[C@@H]5[C@@H](O)[C@@H](C)CN5C(=O)[C@H]([C@@H](C)O)NC(=O)[C@H]([C@H](O)[C@@H](O)c5ccc(O)cc5)NC(=O)[C@@H]5C[C@@H](O)CN5C(=O)[C@H]([C@@H](C)O)NC4=O)cc3)cc2)cc1 [ANIDULAFUNGIN] ({pTerphenylCO(4''-OnC5H11)}-[Orn(4R-OH,5R-OH)]T[Hyp][hTyr(3S-OH,4S-OH)]T[Pro(3S-OH,4S-Me)]; lactam 1-C)
- MIC (Candida albicans [1]): 0.5 µg/mL
- MIC (Candida albicans [2]): 0.12 µg/mL
- MIC (Candida albicans [3]): 0.25 µg/mL
- MIC (Candida albicans [4]): 0.06 µg/mL (≈ 0.0526 µM)
- MIC (Candida albicans [5]): 0.44 µg/mL
- MIC (Candida albicans [6]): 0.03 µg/mL (≈ 0.0263 µM)
- MIC (Candida albicans [7]): 0.06 µg/mL (≈ 0.0526 µM)
- MIC (Candida albicans [8]): 0.16 µg/mL (≈ 0.14 µM)
- MIC (Candida albicans [9]): 2 µg/mL
- MIC (Candida albicans [10]): 4 µg/mL
- MIC (Candida albicans [11]): 1 µg/mL (≈ 0.877 µM)
- MIC (Candida albicans [12]): 0.83 µg/mL (≈ 0.728 µM)
- MIC (Candida albicans [13]): 0.67 µg/mL (≈ 0.588 µM)
- MIC (Candida albicans [14]): 4 µg/mL (≈ 3.51 µM)
- MIC (Candida albicans [15]): 0.5 µg/mL (≈ 0.438 µM)
- MIC (Candida albicans [16]): 2 µg/mL
- IC50 [17]: 0.00089 µg/mL (≈ 0.000781 µM)
- Ki [17]: 0.00133 µg/mL (≈ 0.00117 µM)
- IC50 [18]: 0.00151 µg/mL (≈ 0.00132 µM)
- Ki [18]: 0.00143 µg/mL (≈ 0.00125 µM)
- IC50 [19]: 0.00183 µg/mL (≈ 0.0016 µM)
- Ki [19]: 0.00063 µg/mL (≈ 0.000553 µM)
- IC50 [20]: 0.00312 µg/mL (≈ 0.00274 µM)
- Ki [20]: 0.00167 µg/mL (≈ 0.00146 µM)
- IC50 [21]: 0.0113 µg/mL (≈ 0.00991 µM)
- Ki [21]: 0.00677 µg/mL (≈ 0.00594 µM)
- IC50 [22]: 0.491 µg/mL (≈ 0.431 µM)
- Ki [22]: 0.64607 µg/mL (≈ 0.567 µM)
- IC50 [23]: 0.782 µg/mL (≈ 0.686 µM)
- Ki [23]: 0.29924 µg/mL (≈ 0.262 µM)
- IC50 [24]: 0.1287 µg/mL (≈ 0.113 µM)
- Km (Candida albicans SC5314): 125 µM
- Vmax (Candida albicans SC5314): 6.72 nmol/min
- Km (Candida albicans [25]): 89 µM
- Vmax (Candida albicans [25]): 5.87 nmol/min
- Km (Candida albicans [26]): 98 µM
- Vmax (Candida albicans [26]): 3.12 nmol/min
- Km (Candida albicans [27]): 61 µM
- Vmax (Candida albicans [27]): 2.51 nmol/min
- Km (Candida albicans [28]): 25 µM
- Vmax (Candida albicans [28]): 1.83 nmol/min
- Km (Candida albicans [29]): 129 µM
- Vmax (Candida albicans [29]): 4.41 nmol/min
- Km (Candida albicans [30]): 61 µM
- Vmax (Candida albicans [30]): 5.81 nmol/min
- Km (Candida albicans [31]): 91 µM
- Vmax (Candida albicans [31]): 3.26 nmol/min
